Source: ChEMBL document CHEMBL1125633, “1H-imidazo[4,5-c]quinolin-4-amines: novel non-xanthine adenosine antagonists” (J Med Chem, 1991)

Key:
[1] = target: T1, Adenosine receptor A1 (Rattus norvegicus, UniProt P25099); assay: Displacement of [3H]CPX from adenosine A1 receptor of rat brain cortical membrane
T1 sequence (P25099 whole entry): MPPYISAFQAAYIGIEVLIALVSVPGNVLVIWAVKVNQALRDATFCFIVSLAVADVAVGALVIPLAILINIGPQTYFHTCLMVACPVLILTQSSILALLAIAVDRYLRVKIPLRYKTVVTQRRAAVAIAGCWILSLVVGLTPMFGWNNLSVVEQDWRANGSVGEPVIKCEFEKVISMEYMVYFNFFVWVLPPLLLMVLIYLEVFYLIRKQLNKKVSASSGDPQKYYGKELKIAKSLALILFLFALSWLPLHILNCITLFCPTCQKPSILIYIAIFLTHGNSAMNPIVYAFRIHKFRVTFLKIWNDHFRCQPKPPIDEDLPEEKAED

[2] = target: T2, Adenosine receptor A1 (Bos taurus, UniProt P28190); assay: Displacement of [3H]CPX from adenosine A1 receptor of calf brain cortical membrane
T2 sequence (P28190 whole entry): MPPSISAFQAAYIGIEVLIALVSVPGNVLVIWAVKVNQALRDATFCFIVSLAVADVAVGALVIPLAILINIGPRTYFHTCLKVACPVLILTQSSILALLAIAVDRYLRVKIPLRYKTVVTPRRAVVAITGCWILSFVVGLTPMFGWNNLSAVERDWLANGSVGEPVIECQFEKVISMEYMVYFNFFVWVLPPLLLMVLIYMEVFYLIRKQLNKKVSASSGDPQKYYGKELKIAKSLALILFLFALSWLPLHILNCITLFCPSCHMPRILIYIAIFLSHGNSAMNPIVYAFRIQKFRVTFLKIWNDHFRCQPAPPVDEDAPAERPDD
Summary of the method: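 Calf brain cortical membranes, about 15 μg protein, incubated with 0.1 nM [3H]CPX in 50 mM Tris-HCl pH 7.4 for 1 h at 25 °C in duplicate. Nonspecific binding was defined with 10 μM R-PIA. DMSO was at most 1% final. Filter-bound radioactivity was counted. Means of three experiments.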

[3] = target: T3, Adenosine A2 receptor (Rattus norvegicus, UniProt P29276+P30543); assay: (§1) Binding affinity for adenosine A2 receptor using [3H]NECA in rat striatal membrane; format: cell membranes, Striatum
[4] = target: Adenosine receptors; A1 & A2 (Rattus norvegicus) (UniProt P29276+P25099+P30543); assay: Ratio of Ki for adenosine A2 and A1 receptors; format: protein assay
[5] = target: Adenosine A2 receptor (Rattus norvegicus) (UniProt P29276+P30543); assay: Inhibitory binding activity for adenosine A2 receptor using [3H]NECA in rat striatal membrane at 1 uM; format: cell membranes; settings: Striatum
Summary of the method: (§2)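 Rat striatal membranes from male Wistar rats, treated with 2 IU/mL adenosine deaminase for 30 min at 37 °C. Binding used about 50 μg protein and 4 nM [3H]NECA in 50 mM Tris-HCl, 10 mM MgCl2, pH 7.7, with 50 nM CPA added to block A1 sites. Nonspecific binding was defined with 100 μM CPA. Incubation 1 h at 25 °C in duplicate, ended by filtration and scintillation counting.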

[6] = target: T3, Adenosine A2 receptor; assay: as §1; format: cell membranes, Striatum; summary of the method: as §2; remark: listed apart in the source

For `c1ccc2c3nc(C4CCCC4)nc-3c(NC3CCCC3)[nH]c2c1`, the Ki [1] was 0.039 µM, the Ki [2] was 0.0091 µM and the Ki [3] was 0.45 µM.
`Nc1[nH]c2ccccc2c2nc(-c3ccccc3)nc1-2` showed a Ki [1] of 0.034 µM, a Ki [2] of 0.017 µM and a Ki [3] of 0.29 µM.
For `C[C@@H](Cc1ccccc1)Nc1[nH]c2ccccc2c2ncnc1-2`, the Ki [1] was 1.5 µM, the Ki [2] was 0.46 µM and the Ratio [4] was 1.9. It also gave a Ki [3] of 2.8 µM.
Work on `c1ccc(-c2nc3c(NC4CCCC4)[nH]c4ccccc4c-3n2)cc1` yielded a Ki [1] of 0.01 µM, a Ki [2] of 0.0015 µM and a Ki [3] of 0.45 µM.
In the case of `C[C@H](Cc1ccccc1)Nc1[nH]c2ccccc2c2ncnc1-2`, the Ki [1] is reported as 0.31 µM, the Ki [2] is reported as 0.074 µM and the Ratio [4] is reported as 2.6. The Ki [3] was 0.81 µM.
`c1ccc(Nc2nc3ccccc3c3[nH]c(C4CCCC4)nc23)cc1` gave a Ki [1] of 0.23 µM, a Ki [2] of 0.023 µM and an inhibition [5] of 6%.
`Nc1[nH]c2ccccc2c2nc(C3CCCC3)nc1-2` gave a Ki [1] of 0.27 µM, a Ki [2] of 0.29 µM and a Ratio [4] of 3. For the same molecule, the Ki [3] was 0.74 µM.
`c1ccc(Nc2[nH]c3ccccc3c3nc(-c4ccccc4)nc2-3)cc1` showed a Ki [1] of 0.46 µM, a Ki [2] of 0.05 µM and an inhibition [5] of 9%.
In the case of `c1ccc(Nc2[nH]c3ccccc3c3ncnc2-3)cc1`, the Ki [1] is reported as 2.1 µM, the Ki [2] is reported as 0.49 µM and the Ratio [4] is reported as 5. The Ki [6] was 10.5 µM.
For `c1ccc2c3ncnc-3c(NC3CCCC3)[nH]c2c1`, the Ki [1] was 0.043 µM, the Ki [2] was 0.01 µM and the Ratio [4] was 6.7. For the same molecule, the Ki [3] was 0.29 µM.
`Nc1[nH]c2ccccc2c2ncnc1-2` showed a Ki [1] of 1.6 µM, a Ki [2] of 1.7 µM and a Ratio [4] of 0.9. It also gave a Ki [6] of 1.4 µM.
